Columns and labels:
[1] = target: T1, D(2) dopamine receptor (Homo sapiens, UniProt P14416); experiment: Tested for the inhibitory activity against D2H (high-affinity states) receptor in infected HEK 293 cells.; assay type: cell-based, HEK293
Method in brief: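 Competition binding on membranes of HEK293 cells expressing dopamine D2 receptors in high-affinity (G-protein coupled) states. Radioligand [125I]-R-(+)-trans-7-OH-PIPAT. […] Ki from iterative nonlinear least-squares curve fitting.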

[2] = target: T1, D(2) dopamine receptor; experiment: Tested for the inhibitory activity against Dopamine D2 receptor in infected Sf9 cells; assay type: cell-based
Method in brief: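 Membranes from Sf9 cells infected with AcMNPVrD2 baculovirus (non-G-protein coupled, low-affinity D2). Drugs up to 10^-5 M displace 0.1 nM [125I]-NCQ298 in 50 mM Tris pH 7.4, 120 mM NaCl, protease inhibitors, BSA 1 mg/mL. Incubation 30 min at 37 °C, filtration, gamma counting. Nonspecific binding with 10 μM (+)-butaclamol or 1 μM 7-OH-DPAT. Ki by nonlinear least-squares fitting.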

[3] = target: T2, Sigma non-opioid intracellular receptor 1 (Rattus norvegicus, UniProt Q9R0C9); experiment: Tested for the inhibitory activity against sigma receptor rat cerebellar
T2 sequence (Q9R0C9 whole entry): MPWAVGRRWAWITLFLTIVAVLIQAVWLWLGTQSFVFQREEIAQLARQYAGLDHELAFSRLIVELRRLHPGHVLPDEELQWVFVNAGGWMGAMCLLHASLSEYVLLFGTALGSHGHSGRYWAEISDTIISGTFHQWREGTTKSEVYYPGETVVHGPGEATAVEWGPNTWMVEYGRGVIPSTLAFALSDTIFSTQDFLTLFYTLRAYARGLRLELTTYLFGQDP
Method in brief: (§1)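 Rat cerebellar homogenate (65–75 μg) with 0.3–0.5 nM [125I]-S-(-)-trans-7-OH-PIPAT plus 15 nM spiperone and varying inhibitor, 20 min at 25 °C. Nonspecific binding: 10 μM haloperidol. Vacuum filtration through PEI-presoaked glass fiber filters, washed with ice-cold 50 mM Tris-HCl pH 7.4.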

[4] = target: D(3) dopamine receptor (Homo sapiens, UniProt P35462); experiment: Tested for the inhibitory activity against Dopamine D3 receptor in infected Sf9 cells; assay type: cell-based
Sequence of D(3) dopamine receptor (P35462 whole entry): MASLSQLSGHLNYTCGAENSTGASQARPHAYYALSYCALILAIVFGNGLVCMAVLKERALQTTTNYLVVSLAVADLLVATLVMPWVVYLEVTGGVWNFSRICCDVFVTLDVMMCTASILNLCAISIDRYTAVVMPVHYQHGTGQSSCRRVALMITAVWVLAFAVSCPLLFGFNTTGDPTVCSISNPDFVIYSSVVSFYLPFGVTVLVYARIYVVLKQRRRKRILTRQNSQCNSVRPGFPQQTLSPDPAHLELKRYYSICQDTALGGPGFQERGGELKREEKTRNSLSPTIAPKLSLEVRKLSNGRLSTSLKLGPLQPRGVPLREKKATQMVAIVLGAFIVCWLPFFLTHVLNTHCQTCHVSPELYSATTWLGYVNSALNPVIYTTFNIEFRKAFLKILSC
Method in brief: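 Membranes from Sf9 cells infected with AcMNPVrD3, in 50 mM Tris pH 7.4 with 120 mM NaCl, protease inhibitors and BSA 1 mg/mL. Nonspecific binding: 10 μM (+)butaclamol or 1 μM 7-OH-DPAT. Filtration onto PEI-soaked glass fiber, γ counting, LIGAND nonlinear fit.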

[5] = target: T3, 5-hydroxytryptamine receptor 1A (Rattus norvegicus, UniProt P19327); experiment: Tested for the inhibitory activity against 5-hydroxytryptamine 1A receptor in rat hippocampal; assay type: tissue-based, Hippocampus
T3 sequence (P19327 whole entry): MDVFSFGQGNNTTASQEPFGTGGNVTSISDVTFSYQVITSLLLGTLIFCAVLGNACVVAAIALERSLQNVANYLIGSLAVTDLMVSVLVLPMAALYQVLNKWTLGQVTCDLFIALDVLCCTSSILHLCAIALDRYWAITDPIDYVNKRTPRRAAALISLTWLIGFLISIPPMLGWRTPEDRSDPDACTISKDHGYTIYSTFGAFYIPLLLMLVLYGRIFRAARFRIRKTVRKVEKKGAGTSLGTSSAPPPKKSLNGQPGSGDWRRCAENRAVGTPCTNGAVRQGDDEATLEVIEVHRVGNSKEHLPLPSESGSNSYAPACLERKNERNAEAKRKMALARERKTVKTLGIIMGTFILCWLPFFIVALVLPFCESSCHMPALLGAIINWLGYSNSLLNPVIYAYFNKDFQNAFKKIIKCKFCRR
Method in brief: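 Rat hippocampal homogenate in ice-cold 50 mM Tris-HCl pH 7.4, spun at 20000g for 20 min. Pellet lysed in water, preincubated at 37 °C to remove endogenous serotonin, then resuspended in Tris with 2 mM MgCl2. Nonspecific binding: 10 μM 5-HT. Filtration, γ counting, Ki by LIGAND fit.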

[6] = target: T2, Sigma non-opioid intracellular receptor 1; experiment: tested for the inhibitory activity against sigma receptor rat cerebellar; method in brief: as §1

T1 sequence (P14416 whole entry): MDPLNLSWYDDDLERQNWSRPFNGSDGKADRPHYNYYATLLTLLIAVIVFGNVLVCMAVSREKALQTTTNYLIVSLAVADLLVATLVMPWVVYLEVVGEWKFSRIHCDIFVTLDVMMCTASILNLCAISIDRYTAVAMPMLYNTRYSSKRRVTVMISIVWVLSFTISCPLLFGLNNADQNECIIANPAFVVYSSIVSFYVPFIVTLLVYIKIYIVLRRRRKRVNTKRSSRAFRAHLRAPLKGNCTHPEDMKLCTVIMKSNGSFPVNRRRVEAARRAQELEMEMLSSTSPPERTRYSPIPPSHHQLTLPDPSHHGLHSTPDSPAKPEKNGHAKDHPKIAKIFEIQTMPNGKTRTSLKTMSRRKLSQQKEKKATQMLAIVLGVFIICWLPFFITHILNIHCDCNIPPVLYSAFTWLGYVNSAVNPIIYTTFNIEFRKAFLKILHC

| Ki [6] | SMILES | Ki [1] | Ki [2] | Ki [3] | Ki [4] | Ki [5] |
| --- | --- | --- | --- | --- | --- | --- |
| – | CCCN(C/C=C/I)C1CCc2ccc(O)cc2C1 (centres undefined) | 6.6 nM | 265 nM | 3.2 nM | – | – |
| – | CCCN(C/C=C/I)C1COc2c(O)cccc2C1 (centres undefined) | – | > 5000 nM | 492 nM | 31.4 nM | 1270 nM |
| – | CCCN(C/C=C/I)C1COc2ccc(O)cc2C1 (centres undefined) | – | 784 nM | > 10000 nM | 6.69 nM | 619 nM |
| – | CCCN(C/C=C/I)C1CCc2c(O)cccc2C1 (centres undefined) | 3.6 nM | 324 nM | 1240 nM | 0.99 nM | 47.9 nM |
| – | CCCN(CCC)C1CCc2ccc(O)cc2C1 (centres undefined) | – | – | 23.2 nM | – | – |
| 1.68 nM | Oc1ccc2c(c1)CC(NC/C=C/I)CC2 (centres undefined) | – | – | – | 30.2 nM | – |
| – | CCCN(C/C=C/I)C1CCc2cc(O)ccc2C1 (centres undefined) | 9.7 nM | 547 nM | 28.4 nM | 2.2 nM | 297 nM |

— ChEMBL document CHEMBL1127788, “Iodinated 2-aminotetralins and 3-amino-1-benzopyrans: ligands for dopamine D2 and D3 receptors” (J Med Chem, 1994)
